Laboratory results as given in ChEMBL document CHEMBL4689842, “EUbOPEN Chemogenomics Library wave 1” (2021).

Tested on: HEK-293T
Experiment: Multiplex assay against HEK293T;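 as to Population Tubulin-Different-Phenotype (%): share of the cells with healthy nuclei that show this phenotype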
Assay type: toxicity, cell-based
Settings: human
Summary of the method: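 Per cents of healthy-nucleus cells form the tubulin, mitochondrial-mass and membrane-permeability phenotype values. Live cells were stained at seeding with Hoechst33342, BioTracker Green Microtubule Cytoskeleton Dye, MitoTracker Red and Annexin V Alexa Fluor 680. After compound addition they were imaged on a CQ1 microscope at 37°C and 5% CO2, and CellPathfinder machine-learning gating split them into Hoechst high-intensity objects or normal cells, normal cells into healthy, pyknosed or fragmented nuclei, and pyknosed cells into mitotic or apoptotic.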

[1] = 12 h, 1 µM, compound concentration 1 uM, replicate 1
[2] = 12 h, 1 µM, compound concentration 1 uM, replicate 2
[3] = 12 h, 10 µM, compound concentration 10 uM, replicate 1
[4] = 12 h, 10 µM, compound concentration 10 uM, replicate 2
[5] = 24 h, 1 µM, compound concentration 1 uM, replicate 1
[6] = 24 h, 1 µM, compound concentration 1 uM, replicate 2
[7] = 24 h, 10 µM, compound concentration 10 uM, replicate 1
[8] = 24 h, 10 µM, compound concentration 10 uM, replicate 2
[9] = 48 h, 1 µM, compound concentration 1 uM, replicate 1
[10] = 48 h, 1 µM, compound concentration 1 uM, replicate 2
[11] = 48 h, 10 µM, compound concentration 10 uM, replicate 1
[12] = 48 h, 10 µM, compound concentration 10 uM, replicate 2

CCc1cccc(CC)c1NC(=O)c1nn(C)c2c1CCc1cnc(Nc3ccc(C(=O)NC4CCN(C)CC4)cc3OC(F)(F)F)nc1-2
Population Apoptotic (%) [1]: 66% | Population Fragmented Nuclei (%) [1]: 8% | Population Healthy Nuclei (%) [1]: 46% | Population Hoechst High Intensity Objects (%) [1]: 11% | Population Membrane Permeable-Phenotype (%) [1]: 3% | Population Mitochondria Different-Phenotype (%) [1]: 93% | Population Mitotic Cells (%) [1]: 33% | Population Normal (%) [1]: 88% | Population Pyknosed Nuclei (%) [1]: 45% | Population Tubulin-Different-Phenotype (%) [1]: 68% | Total Cell Count [1]: 312 | Population Apoptotic (%) [2]: 28% | Population Fragmented Nuclei (%) [2]: 4% | Population Healthy Nuclei (%) [2]: 39% | Population Hoechst High Intensity Objects (%) [2]: 4% | Population Membrane Permeable-Phenotype (%) [2]: 2% | Population Mitochondria Different-Phenotype (%) [2]: 57% | Population Mitotic Cells (%) [2]: 71% | Population Normal (%) [2]: 95% | Population Pyknosed Nuclei (%) [2]: 56% | Population Tubulin-Different-Phenotype (%) [2]: 62% | Total Cell Count [2]: 251 | Population Apoptotic (%) [3]: 80% | Population Fragmented Nuclei (%) [3]: 11% | Population Healthy Nuclei (%) [3]: 31% | Population Hoechst High Intensity Objects (%) [3]: 11% | Population Membrane Permeable-Phenotype (%) [3]: 0% | Population Mitochondria Different-Phenotype (%) [3]: 98% | Population Mitotic Cells (%) [3]: 19% | Population Normal (%) [3]: 88% | Population Pyknosed Nuclei (%) [3]: 57% | Population Tubulin-Different-Phenotype (%) [3]: 98% | Total Cell Count [3]: 300 | Population Apoptotic (%) [4]: 73% | Population Fragmented Nuclei (%) [4]: 4% | Population Healthy Nuclei (%) [4]: 16% | Population Hoechst High Intensity Objects (%) [4]: 7% | Population Membrane Permeable-Phenotype (%) [4]: 4% | Population Mitochondria Different-Phenotype (%) [4]: 86% | Population Mitotic Cells (%) [4]: 26% | Population Normal (%) [4]: 92% | Population Pyknosed Nuclei (%) [4]: 78% | Population Tubulin-Different-Phenotype (%) [4]: 86% | Total Cell Count [4]: 152 | Population Apoptotic (%) [5]: 63% | Population Fragmented Nuclei (%) [5]: 10% | Population Healthy Nuclei (%) [5]: 53% | Population Hoechst High Intensity Objects (%) [5]: 10% | Population Membrane Permeable-Phenotype (%) [5]: 1% | Population Mitochondria Different-Phenotype (%) [5]: 84% | Population Mitotic Cells (%) [5]: 36% | Population Normal (%) [5]: 89% | Population Pyknosed Nuclei (%) [5]: 36% | Population Tubulin-Different-Phenotype (%) [5]: 56% | Total Cell Count [5]: 342 | Population Apoptotic (%) [6]: 25% | Population Fragmented Nuclei (%) [6]: 2% | Population Healthy Nuclei (%) [6]: 59% | Population Hoechst High Intensity Objects (%) [6]: 4% | Population Membrane Permeable-Phenotype (%) [6]: 3% | Population Mitochondria Different-Phenotype (%) [6]: 52% | Population Mitotic Cells (%) [6]: 74% | Population Normal (%) [6]: 95% | Population Pyknosed Nuclei (%) [6]: 38% | Population Tubulin-Different-Phenotype (%) [6]: 55% | Total Cell Count [6]: 287 | Population Apoptotic (%) [7]: 74% | Population Fragmented Nuclei (%) [7]: 12% | Population Healthy Nuclei (%) [7]: 42% | Population Hoechst High Intensity Objects (%) [7]: 10% | Population Membrane Permeable-Phenotype (%) [7]: 4% | Population Mitochondria Different-Phenotype (%) [7]: 98% | Population Mitotic Cells (%) [7]: 25% | Population Normal (%) [7]: 89% | Population Pyknosed Nuclei (%) [7]: 45% | Population Tubulin-Different-Phenotype (%) [7]: 98% | Total Cell Count [7]: 342 | Population Apoptotic (%) [8]: 93% | Population Fragmented Nuclei (%) [8]: 6% | Population Healthy Nuclei (%) [8]: 32% | Population Hoechst High Intensity Objects (%) [8]: 5% | Population Membrane Permeable-Phenotype (%) [8]: 0% | Population Mitochondria Different-Phenotype (%) [8]: 93% | Population Mitotic Cells (%) [8]: 6% | Population Normal (%) [8]: 94% | Population Pyknosed Nuclei (%) [8]: 61% | Population Tubulin-Different-Phenotype (%) [8]: 91% | Total Cell Count [8]: 158 | Population Apoptotic (%) [9]: 43% | Population Fragmented Nuclei (%) [9]: 14% | Population Healthy Nuclei (%) [9]: 59% | Population Hoechst High Intensity Objects (%) [9]: 12% | Population Membrane Permeable-Phenotype (%) [9]: 0% | Population Mitochondria Different-Phenotype (%) [9]: 57% | Population Mitotic Cells (%) [9]: 56% | Population Normal (%) [9]: 87% | Population Pyknosed Nuclei (%) [9]: 26% | Population Tubulin-Different-Phenotype (%) [9]: 46% | Total Cell Count [9]: 417 | Population Apoptotic (%) [10]: 27% | Population Fragmented Nuclei (%) [10]: 7% | Population Healthy Nuclei (%) [10]: 69% | Population Hoechst High Intensity Objects (%) [10]: 3% | Population Membrane Permeable-Phenotype (%) [10]: 2% | Population Mitochondria Different-Phenotype (%) [10]: 32% | Population Mitotic Cells (%) [10]: 72% | Population Normal (%) [10]: 96% | Population Pyknosed Nuclei (%) [10]: 23% | Population Tubulin-Different-Phenotype (%) [10]: 43% | Total Cell Count [10]: 410 | Population Apoptotic (%) [11]: 84% | Population Fragmented Nuclei (%) [11]: 14% | Population Healthy Nuclei (%) [11]: 52% | Population Membrane Permeable-Phenotype (%) [11]: 3% | Population Mitochondria Different-Phenotype (%) [11]: 94% | Population Mitotic Cells (%) [11]: 15% | Population Pyknosed Nuclei (%) [11]: 32% | Population Tubulin-Different-Phenotype (%) [11]: 88% | Total Cell Count [11]: 339 | Population Apoptotic (%) [12]: 91% | Population Fragmented Nuclei (%) [12]: 8% | Population Healthy Nuclei (%) [12]: 38% | Population Hoechst High Intensity Objects (%) [12]: 13% | Population Membrane Permeable-Phenotype (%) [12]: 6% | Population Mitochondria Different-Phenotype (%) [12]: 93% | Population Mitotic Cells (%) [12]: 8% | Population Normal (%) [12]: 86% | Population Pyknosed Nuclei (%) [12]: 52% | Population Tubulin-Different-Phenotype (%) [12]: 86% | Total Cell Count [12]: 173
